Broadly, the pIC50 is the negative decadic logarithm of the IC50, by convention in mol/L.

Activity and IC50 data for one compound are collected here from ChEMBL document CHEMBL4680124, “2-Styryl-4-aminoquinazoline derivatives as potent DNA-cleavage, p53-activation and in vivo effective anticancer agents” (Eur J Med Chem, 2020).

pIC50: −log10 of the molar value. Calls of active or inactive are those of the source. The calls are words filed in the database; no cut-off is given here.

The test system of test [1] is MGC-803. Kind of test: Induction of apoptosis in human MGC-803 cells assessed as increase in Bim expression at 0.5 to 2.5 uM measured after 24 hrs by Western blot analysis. It counts as functional, cell-based. Conditions: dose 0.5-2.5 µM. Summed up:
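MGC-803 cells (2×10^6) cultured overnight, then exposed 24 h to 0.5, 1.0 or 2.5 μM, or 5.0 μM for the reference agent. Lysates were resolved by SDS-PAGE, transferred to PVDF and probed with primary antibodies. Detection used AP-linked anti-rabbit IgG and ECL. β-actin served as loading control.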
Background: Immunoblotting shows a protein as a band on a membrane.

The test system of test [2] is PC-3. Description: Cytotoxicity against human PC-3 cells assessed as reduction in cell viability preincubated for 48 hrs and measured after 4 hrs by MTT assay. The class given is functional, cell-based. A general note: Tetrazolium assays rely on reduction of a dye to a coloured formazan, in cell work by metabolically active cells.
Test [3] deals with DNA. Kind of test: Binding affinity to Escherichia coli pBR322 DNA assessed as intercalation upto 100 uM by agarose gel electrophoresis assay. It counts as nucleic-acid assay. Conditions: dose microM <=100. In short, it runs like this:
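pBR322 plasmid DNA incubated with compound at 50, 100 or 200 µM for 3 h in TAE buffer. Reaction stopped with loading buffer. Run on 1% agarose gel, stained with ethidium bromide, imaged under UV transillumination. Lane controls: DNA with 1% DMSO (negative), DNA with EB (positive).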

Test [4] in a line: Induction of mitochondria membrane potential loss in human MGC-803 cells assessed as increase in green fluorescence at 0.5 uM incubated 24 hrs by JC-1 probe based flow cytometry analysis (reference value: 4.67%). It counts as functional.
Test [5] relates to MGC-803. Kind of test: Induction of apoptosis in human MGC-803 cells assessed as cell shrinkage at 0.5 to 2.5 uM incubated for 24 hrs by Hoechst 33258 staining based analysis. The class given is functional. Particulars: dose 0.5-2.5 µM. In short, it runs like this:
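MGC-803 cells treated in six-well plates, fixed in 4% paraformaldehyde for 10 min, washed, stained with Hoechst 33258 for 5 min, and examined for nuclear morphology by fluorescence microscopy.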

Test [6] concerns MGC-803. Description: Induction of apoptosis in human MGC-803 cells assessed as necrotic cells at 0.5 uM measured after 24 hrs by Annexin-V/propidium iodide staining-based flow cytometric analysis (Rvb =6.05%).
For test [7], the system named is MGC-803. Description: Induction of DNA damage in human MGC-803 cells assessed as increase in p-p53 level at 2.5 uM measured after 24 hrs by Western blot analysis. It counts as functional, cell-based. Summed up:
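MGC-803 cells (2×10^6) plated overnight, then treated for 24 h at 0.5, 1.0 or 2.5 µM (test agent) or 5.0 µM (comparator). Whole-cell lysates separated by SDS-PAGE, transferred to PVDF and probed with primary antibodies. AP-linked anti-rabbit IgG, ECL detection, β-actin loading control. Representative of three experiments.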

Test [8] relates to MGC-803. Description: Induction of intracellular Ca+ level in human MGC-803 cells at 0 to 2.5 uM after 24 hrs by fluo-3 AM dye based flow cytometric analysis. It counts as functional, cell-based. Conditions: dose 0-2.5 µM. Summed up:
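MGC-803 cells in six-well plates exposed 24 h to 0.5, 1.0 or 2.5 μM. Cells were harvested, washed in cold PBS and loaded with Fluo-3 AM for 30 min at 37 in the dark. After three PBS washes, intracellular Ca2+ fluorescence was read by flow cytometry. Three independent experiments.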
For orientation: Flow cytometry measures light scatter and fluorescence of single cells or particles in a stream.

Test [9] relates to Calf thymus DNA. Kind of test: Binding affinity to calf thymus DNA assessed as hypochromism by measuring absorption spectra at 20 uM incubated for 5 mins by UV-Vis absorption spectrometry. The class given is tissue-based. Particulars: Bos taurus. Summed up: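 Compound at 20 µM in Tris-HCl buffer, 25 °C, titrated with ct-DNA at [DNA]/[compound] 0 to 1.0 in steps of 0.1. Absorption spectra recorded at 295–360 nm after 5 min equilibration following each addition.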

Test [10] deals with MGC-803. Description: Induction of apoptosis in human MGC-803 cells assessed as late apoptotic cells at 0.5 uM measured after 24 hrs by Annexin-V/propidium iodide staining-based flow cytometric analysis (Rvb =0.93%).

On to `NCCCCNc1nc(/C=C/c2ccc([N+](=O)[O-])cc2)nc2ccccc12`, for which the result in test [1], in test [3], in test [5], in test [7], in test [8] and in test [9] was Active. For the same compound, in [2], the negative logarithm of the IC50 (pIC50) is 5.34. For the same compound, the values for the Activity in test [4], in test [6] and in test [10] were 8.91%, 8.13% and 6.91%, respectively.
